The record followed here is ChEMBL document CHEMBL1287769, “Investigating the activity of 2-substituted alkyl-6-(2,5-dioxopyrrolidin-1-yl)hexanoates as skin penetration enhancers” (Bioorg Med Chem, 2010).

A short description of data set [1]: Lipophilicity, log K of the compound in methanol-water mixture by HPLC. The format is physicochemical. In a few lines:
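Isocratic RP-HPLC on end-capped C18 column, methanol as organic modifier in mobile phase at various amounts, 25 °C, detection 204 nm. Dead time from KI in methanol. Capacity factor k = (tR − tD)/tD; log k used as lipophilicity index.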

The nature of data set [2]: Potentiation of theophylline transdermal permeation in pig ear skin after 24 hrs by Franz diffusion cells method relative to untreated control. In kind it is functional, Sus scrofa. In a few lines: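 Thawed full-thickness porcine ear skin, epidermis up, in vertical Franz cell (0.635 cm2 donor area). Receptor: PBS pH 7.4, 37 °C, stirred; skin equilibrated 0.5 h. Donor: enhancer 20 mg in PG 0.5 mL plus theophylline 5 mg in water 0.5 mL, sonicated; controls without enhancer. Receptor sampled at 1, 2, 4, 8, 12, 24 h, theophylline by HPLC at 280 nm. Steady-state flux from linear region; ER = flux with/without enhancer; ≥3 determinations, ≥2 animals.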

Another data set concerns SK-N-MC. Description: Antiproliferative activity against human SK-N-MC cells after 72 hrs by MTT assay. The format is cell-based. The essentials: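 SK-N-MC cells (ATCC) grown in MEM with 10% FBS, pyruvate, non-essential amino acids, glutamine, antibiotics, fungizone at 37 °C, 5% CO2. Seeded 1.5 × 10^4 cells/well in medium with human diferric transferrin 1.25 µM ([Fe] = 2.5 µM), compounds 0–25 µM, 72 h. MTT added for 2 h, solubilized in SDS/isobutanol/HCl, read at 570 nm. IC50 = concentration reducing absorbance to 50% of untreated control; mean ± SD, n = 3.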
Background: Tetrazolium dyes change colour on reduction, which living cells bring about.

Usually IC50 stands for the concentration needed to halve the response being measured. Regarding `CCCCCCCCCCCCOC(=O)C(CCCCN1C(=O)CCC1=O)N1CCOCC1` (stereo unspecified), in data set [1], the “log K” value is recorded as 0.9221. The “fold change (FC)” value in data set [2] was 1.92. In the data set with SK-N-MC, the concentration for half-maximal inhibition (IC50) is above 6.25 µM.
In the case of `CCOC(=O)C(CCCCN1C(=O)CCC1=O)N1CCCCC1=O` (stereo unspecified), in data set [1], the “log K” value is on record as -0.9565.
Still for that read-out and setting: under `CCOC(=O)C(CCCCN1C(=O)CCC1=O)N1CCOCC1` (stereo unspecified) stands -0.7951.
On to `CCCCCCOC(=O)C(CCCCN1C(=O)CCC1=O)N1CCCCC1=O` (stereo unspecified), for which the “log K” value in data set [1] is recorded as -0.2356. Also, the “fold change (FC)” value in data set [2] came to 2.33. Besides, the 50% inhibitory concentration (IC50) with SK-N-MC was above 6.25 µM.
Take `CCCCCCCOC(=O)C(CCCCN1C(=O)CCC1=O)N1CCCCC1=O` (stereo unspecified): in data set [1], the “log K” value is -0.0685. Further, in data set [2], the “fold change (FC)” value is 2.17. In addition, the IC50 with SK-N-MC is above 6.25 µM.
As to `CCCCCCCCOC(=O)C(CCCCN1C(=O)CCC1=O)N1CCCCC1=O` (stereo unspecified), the “log K” value in data set [1] came out at 0.0973. Besides, the “fold change (FC)” value in data set [2] amounted to 1.88. Moreover, the IC50 with SK-N-MC is above 6.25 µM.
As for `CCCCCCCCCOC(=O)C(CCCCN1C(=O)CCC1=O)N1CCCCC1=O` (stereo unspecified), in data set [1], the “log K” value worked out at 0.2638. Further, in data set [2], the “fold change (FC)” value turned out to be 1.81. Moreover, the half-inhibitory concentration (IC50) in the data set on SK-N-MC was above 6.25 µM.
The matching figures for `CCCCCCCCCCOC(=O)C(CCCCN1C(=O)CCC1=O)N1CCCCC1=O` (stereo unspecified): 0.4285, 1.63 and above 6.25 µM.
For the compound `CCCCCCCCCCCOC(=O)C(CCCCN1C(=O)CCC1=O)N1CCCCC1=O` (stereo unspecified), the “log K” value in data set [1] is 0.5894. The “fold change (FC)” value in data set [2] is given as 2.36. In addition, the IC50 in the data set on SK-N-MC is above 6.25 µM.
In the same order, the values of `CCCCCCCCCCCCOC(=O)C(CCCCN1C(=O)CCC1=O)N1CCCCC1=O` (stereo unspecified) are 0.7413, 1.75 and above 6.25 µM.
Consider `CCCCCCOC(=O)C(CCCCN1C(=O)CCC1=O)N1CCOCC1` (stereo unspecified), for which the “log K” value in data set [1] is recorded as -0.0736. Further, the “fold change (FC)” value in data set [2] was found to be 2.11. This compound also came in with an IC50 with SK-N-MC above 6.25 µM.
On to `CCCCCCCOC(=O)C(CCCCN1C(=O)CCC1=O)N1CCOCC1` (stereo unspecified), for which the “log K” value in data set [1] stood at 0.0934. Besides, the “fold change (FC)” value in data set [2] came to 1.26. This compound yielded an IC50 with SK-N-MC above 6.25 µM.
As for `CCCCCCCCOC(=O)C(CCCCN1C(=O)CCC1=O)N1CCOCC1` (stereo unspecified), in data set [1], the “log K” value came out at 0.2613. Besides, the “fold change (FC)” value in data set [2] was 1.8. This compound returned an IC50 with SK-N-MC above 6.25 µM.
With `CCCCCCCCCOC(=O)C(CCCCN1C(=O)CCC1=O)N1CCOCC1` (stereo unspecified), in data set [1], the “log K” value was 0.4177. Also, the “fold change (FC)” value in data set [2] came to 1.49. In the data set with SK-N-MC, this compound registered an IC50 above 6.25 µM.
`CCCCCCCCCCOC(=O)C(CCCCN1C(=O)CCC1=O)N1CCOCC1` (stereo unspecified): the “log K” value in data set [1] was found to be 0.5834. Besides, in data set [2], the “fold change (FC)” value is 1.71. The IC50 with SK-N-MC was above 6.25 µM.
As to `CCCCCCCCCCCOC(=O)C(CCCCN1C(=O)CCC1=O)N1CCOCC1` (stereo unspecified), the “log K” value in data set [1] worked out at 0.7588. Besides, the “fold change (FC)” value in data set [2] is 1.61. The same compound came in with an IC50 in the data set on SK-N-MC above 6.25 µM.
In turn, `CC(=O)N(O)CCCCCNC(=O)CCC(=O)N(O)CCCCCNC(=O)CCC(=O)N(O)CCCCCN` [DEFEROXAMINE] gave an IC50 in the data set on SK-N-MC of 17.1 µM.
In the case of `CCCCCCCC/C=C\CCCCCCCC(=O)O` [OLEIC ACID], the “fold change (FC)” value in data set [2] came out at 1.13.
